TDP2 absorb: human TDP2 enzyme inhibitors, primary screen, biochemical, epi absorbance, recombinant enzyme. Tyrosyl-DNA phosphodiesterase 2 (Homo sapiens), O95551. T5PNP hydrolysis, p-nitrophenol absorbance 415 nm. inhibition, % at 12.8 µM. actives 0.34% (n = 370,000);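 active = inhibition above the mean of all tested compounds plus 3 SD, set per campaign, cut at about 25% in these data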;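 note: 0% = DMSO with enzyme and 100% = buffer with substrate but no TDP2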
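Test system: Human TDP2 enzyme | Reagent: 5 mM T5PNP | Compound dosing: 12.8 µM single point, 1% DMSO | Incubation: Enzyme reaction with compound for 2 h at 37 °C | Technique: p-Nitrophenol epi absorbance | Read-out: % inhibition relative to enzyme-containing and enzyme-free wells | Benchmarks: High control without enzyme, low control DMSO plus TDP2 | Replicates: Singlicate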
UBC9 SUMO inh: inhibitors of in vitro SUMOylation cascade, primary screen, biochemical, HTRF, uHTS | HTRF SUMOylation assay, SAE1/SAE2 + UBC9 | actives 0.36% (n = 290,000) | inhibition, % at 35 µM | SUMO-conjugating enzyme UBC9 (Homo sapiens), P63279; in the data active = inhibition above about 50%, passing the limit was not always enough
NSD2 inh: NSD2 histone methyltransferase inhibitors, primary screen, biochemical, AlphaScreen, single concentration, set 2; Histone-lysine N-methyltransferase NSD2 (Homo sapiens), O96028; NSD2 peptide methylation, 120 min; inhibition, % at 12.5 µM; actives 0.54% (n = 310,000); AID 743445, 2014; in the data active = inhibition above about 50%
CTSL1 counter: Fasciola hepatica cathepsin L1 inhibitors, primary screen, counter-screen for PFM18AAP inhibitor project, biochemical, QFRET, fluorogenic peptide substrate; recombinant F. hepatica cathepsin L1, Z-Leu-Arg-MCA fluorescence; inhibition, % at 5.96 µM; actives 0.49% (n = 300,000);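 active = inhibition above the mean of all tested compounds plus 3 SD, set per screening campaign, cut at about 17% in these data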;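 note: 0% = plate median of test compound wells and 100% = 1 µM Z-Phe-Ala-diazomethylketone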
* = called active by the depositor; ? = inconclusive; · = not tested or not shown. Most compounds without a hit are left out; they make up all but 1.2% or so of the library.

SMILES	TDP2 absorb	UBC9 SUMO inh	NSD2 inh	CTSL1 counter
COc1ccc(S(=O)(=O)N(C)C)cc1NCC(=O)Nc1ccc(C)c(F)c1	·	·	2.8	·
Cc1sc(NC(=O)CSc2n[nH]c(N)n2)c(C#N)c1C	-2.9	·	1.1	·
CCOC(=O)COn1c(=O)c(-c2ccc(Cl)cc2)[n+]([O-])c2ccccc21	8.6	-7.9	0.4	·
O=C(CSc1nc2ccccc2n1CCc1ccccc1)c1ccc(O)c(O)c1	-10.1	64.6*	101.8*	·
Cn1c(=O)[nH]c(=O)c2c1[nH]c(=S)n2Cc1ccc(Cl)cc1	19.0	1.5	·	-1.1
COCC(=O)Nc1c(C(=O)Nc2ccc3c(c2)OCO3)oc2ccccc12	-4.7	1.8	-9.8	1.4
COc1ccccc1CNC(=O)CCS(=O)(=O)c1ccc(Cl)cc1	-5.3	·	3.9	28.6*
COC(=O)[C@]1(CNC(=O)C(C)(C)C)CC(=O)N(Cc2ccc(Cl)cc2)[C@@H]1c1ccc(OC)cc1	-5.3	·	·	·
O=[N+]([O-])C(=C1Nc2ccccc2N1)C(Cl)=C(Cl)Cl	-2.2	20.5	16.0	19.6*
COc1cccc(N2C(=O)N(c3ccccc3Cl)C3CS(=O)(=O)CC32)c1 (configuration not stated)	-6.8	-11.1	-2.2	17.4*
O=[N+]([O-])c1ccc(N2CCN(c3cccc(Cl)c3)CC2)cn1	-13.1	-0.9	1.0	-2.8
COc1cc(/C=C2\SC(=O)N(c3cccc(Cl)c3)C2=O)cc([N+](=O)[O-])c1O	23.4	82.0*	2.1	·
CCc1nc2ccc(C(=O)NCc3ccccc3OC)cn2c1N(CC)CCN(C)C	2.4	·	0.2	·
COCCN(C(=O)COC(=O)c1cc2c(s1)CCC2)c1c(N)n(Cc2ccccc2)c(=O)[nH]c1=O	3.9	·	72.1*	-1.9
CCCCCCCCCCCCCCCCCCNc1ccn(C2OC(COP(=O)(O)OCC3OC(n4cc(F)c(=O)[nH]c4=O)CC3O)C(O)C2O)c(=O)n1 (configuration not stated)	8.2	·	·	·
COc1ccccc1NC(=O)c1sc2nc(-c3ccco3)ccc2c1N	·	54.3*	-5.7	4.5
O=C1/C(=C\c2cccc(O)c2O)SC(=S)N1Cc1ccccc1	-19.1	1.4	51.5*	-2.1
CN(C)CCCN(C(=O)CCS(=O)(=O)c1ccccc1)c1nc2cc3c(cc2s1)OCO3	2.3	-6.2	·	29.4*
CC(C)N1CCSC1=S	9.4	·	-0.5	·
O=C(Nc1ccc(N2C(=O)C3C4C=CC(C4)C3C2=O)cc1)Nc1cccnc1 (configuration not stated)	3.7	56.1*	-3.7	-1.2
CCCCN(C)C(=O)c1cccc(OC2CCN(CC(C)(C)C)CC2)c1	0.8	19.8	-0.2	0.5
COC(=O)C1=C(C)N(C)C(=S)N(C)C1c1ccc(OC)cc1 (configuration not stated)	-5.9	-2.1	-8.8	17.4*
Oc1ccc(/C=N/Nc2ncnc3c2ncn3Cc2ccccc2)cc1O	1.2	-28.0	72.5*	4.4
COc1cccc(-c2cnc(C(O)c3ccc(-c4ccccc4)cc3)[nH]2)c1 (configuration not stated)	4.2	·	-3.1	·
O=C(Cn1cnc2ccccc2c1=O)N1CCCCC1	-4.5	·	-1.8	·
SMILES	TDP2 absorb	UBC9 SUMO inh	NSD2 inh	CTSL1 counter
O=C(Nc1ccc(-c2nc3ccccc3[nH]2)cc1)c1cccc(N2C(=O)CCC2=O)c1	-5.0	64.8*	-0.7	5.1
CC1(C)CC(=O)C2=C(C1)OC1=C(C(=O)CC(C)(C)C1)C2c1ccc(O)c([N+](=O)[O-])c1	2.3	20.4	-0.4	18.1*
CCOC(=O)c1cc2c(ccn2C)n1Cc1ccccc1Cl	-0.6	36.8	3.1	5.5
O=C(NCCCN1CCOCC1)c1ccc2nc(-c3ccc(F)cc3)c(-c3ccc(F)cc3)nc2c1	·	·	3.6	·
Cc1ccc(NC(=O)Nc2cc(S(=O)(=O)N(C)C)ccc2C)cc1	6.0	-4.9	0.1	17.8*
CC(=O)c1ccc(NC(=O)c2ccc3nc(-c4ccco4)c(-c4ccco4)nc3c2)cc1	·	91.8*	·	-1.7
COc1ccc(-c2ccc(/C=C(\NC(=O)c3ccccc3)C(=O)N3CCOCC3)o2)cc1	3.4	18.3	5.5	78.5*
CC(/C=C1\SC(=S)N(NC(=O)c2ccc(C)cc2)C1=O)=C\c1ccccc1	·	0.8	1.1	1.1
COc1ccc(C(CNC(=O)CSc2ccc(Br)cc2C)N2CCOCC2)cc1 (configuration not stated)	-13.2	·	-1.2	24.0*
CCN=C1S/C(=C/c2ccc(-c3ccc(F)cc3)o2)C(=O)N1CC	7.4	9.7	0.5	17.7*
O=C(CSc1nc2ccccc2n1CCc1ccccc1)N1CCOCC1	1.1	-4.1	0.7	0.7
O=C1NC[C@@H](CCCCN2C[C@H](Cc3ccc(O)cc3)N(Cc3ccccc3)C(=O)C2=O)N(CCC2CCCCC2)C1=O	4.7	·	·	·
CCCCC(=O)NC(=S)NNS(=O)(=O)c1ccccc1	·	-0.3	-0.8	2.4
Cc1[nH]n(-c2ccccc2)c(=O)c1C(c1ccccc1C(=O)O)c1c(C)[nH]n(-c2ccccc2)c1=O	1.7	4.1	-1.0	-2.9
CCN(CC)c1ccc2nc3ccccc3[n+](CC)c2c1	·	-135.1	28.9	5.5
O=C(COC(=O)c1ccc([N+](=O)[O-])s1)Nc1cccc(S(=O)(=O)NC2=NCCCCC2)c1	22.6	20.8	·	70.1*
CCOC(=O)C1CCN(c2cc3c(cc2NC(=O)c2cc(OC)ccc2Br)n(C)c(=O)n3C)CC1	4.0	?	3.4	2.4
COC(=O)[C@]12C[C@H](CC(=O)N3CCSCC3)C(=O)N(Cc3ccc4c(c3)OCO4)C1=C[C@H](COCc1ccccc1)O[C@@H]2C	0.5	·	0.5	·
CC1CCN(Cc2c(C(=O)N/N=C/c3cc(Br)ccc3O)nnn2-c2nonc2N)CC1	-4.3	76.5*	6.3	0.7
CC1(C(=O)NS(=O)(=O)c2cccc(F)c2)CCN1C(=O)c1ccccc1 (configuration not stated)	0.9	·	-1.0	·
Cc1ccc2[nH]cc(C(=O)CCl)c2c1	-3.7	3.1	1.3	60.9*
CC(=O)NC1=C(N(C)C2CCS(=O)(=O)C2)C(=O)c2ccccc2C1=O (configuration not stated)	11.5	13.9	106.5*	7.1
COc1ccc(/C=C(/NC(=O)c2ccccc2)C(=O)N2CCOCC2)cc1OC	0.8	-7.3	12.0	18.6*
COc1cccc(OCCCCN2CC(C)OC(C)C2)c1 (configuration not stated)	-6.5	8.3	0.0	-4.0
O=C(Cn1ncc2c1-c1ccccc1OC2)N(Cc1ccco1)C1CCCCC1	0.2	11.5	·	62.0*
CCOC(=O)Cc1nn(Cc2ccc(Cl)cc2)c(=O)c2ccccc12	-4.9	1.7	-4.1	17.9*
O=C(Nc1cccc2cccnc12)c1ccccc1Cl	-8.6	·	1.7	-0.5

Compound activity: PubChem BioAssay, several laboratories
